Results taken from ChEMBL document CHEMBL5038594, “Structural Fine-Tuning of Desmuramylpeptide NOD2 Agonists Defines Their In Vivo Adjuvant Activity” (J Med Chem, 2021).
The source made the active and inactive calls. The rule behind the calls is not given here.

How the values were obtained:
Mus musculus [1] = experiment: Immuno-adjuvant activity in NIH/OlaHsd mouse assessed as increase in ovalbumin specific IgG production in sera at 0.15 micromol administered subcutaneously on day 1 and as booster dose on day 21 and 28 with ovalbumin loaded liposomes by ELISA; format: functional, organism-based; details: dose 0.15 µmol, time 28.0 day
Summary of the method: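 Groups of 5 female NIH/OlaHsd mice, 2.0–2.5 months old, immunized with ovalbumin-loaded liposomes (10 μg ovalbumin per dose) containing 0.15 μmol adjuvant per dose. Liposomes were neutral (PC–cholesterol 7:5), anionic (PC–cholesterol–dicetylphosphate 7:5:1) or mannosylated (PC–cholesterol–mannose-PEG-PA 7:5:0.5). Serum ovalbumin-specific IgG, IgG1 and IgG2a measured 1 week after the second booster. Mean ± SEM.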

MEC1 [2] = experiment: Cytotoxicity against human MEC-1 cells cocultured with human PBMC cells assessed as inhibition of cell proliferation at 10 uM incubated with PBMC cells for 18 hrs followed by co-incubation with MEC-1 cells for 4 hrs by SYTOX blue staining based flow cytometric analysis; format: functional
Summary of the method: (§1)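 Effector cells are freshly Ficoll-isolated human PBMCs, 4 × 10^5 per well, pretreated 18 h with compound or 0.1% DMSO. CFSE-labelled K562 or MEC1 targets, 1 × 10^4 per well, are then added at 40:1 effector:target ratio and co-incubated 4 h at 37 °C. Dead targets are CFSE+/Sytox blue+ by flow cytometry. Results are relative to vehicle. Duplicates; three (MEC1) or four (K562) independent experiments. One-way ANOVA with Dunnett.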

MEC1 [3] = experiment: Cytotoxicity against human MEC-1 cells cocultured with human PBMC cells assessed as inhibition of cell proliferation at 100 nM incubated with PBMC cells for 18 hrs followed by co-incubation with MEC-1 cells for 4 hrs by SYTOX blue staining based flow cytometric analysis; format: functional; summary of the method: as §1
PBMC [4] = experiment: Immunostimulatory activity in human PBMC cells assessed as increase in IL-1beta production at 2 uM incubated for 18 hrs by flow cytometry analysis; format: functional, cell-based
Summary of the method: (§2)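 Human PBMCs from healthy donors, 1 × 10^6 cells/mL in RPMI 1640 with 10% FBS, treated with 2 μM compound or 0.1% DMSO, without or with LPS 10 ng/mL, for 18 h at 37 °C. Supernatant cytokines quantified by cytometric bead array (human inflammatory panel) on a flow cytometer against recombinant standards. Four independent donors. Repeated-measures one-way ANOVA with Dunnett.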

Mus musculus [5] = experiment: Immuno-adjuvant activity in NIH/OlaHsd mouse assessed as increase in ovalbumin specific […] associated IgG1 production in sera at 0.30 micromol administered subcutaneously on day 1 and as booster dose on day 21 with ovalbumin loaded neutral liposomes and measured 1 week post booster dose by ELISA; format: functional, organism-based; details: dose 0.3 µmol, time 28.0 day
Summary of the method: (§3)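 Groups of 5 female NIH/OlaHsd mice, 2.0–2.5 months old, immunized with ovalbumin-loaded neutral liposomes (10 μg ovalbumin per dose) containing 0.30 μmol adjuvant per dose, plus one booster dose. Serum ovalbumin-specific IgG, IgG1 and IgG2a measured 1 week after the booster. Mean ± SEM of 5 mice.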

PBMC [6] = experiment: Immunostimulatory activity in human PBMC cells assessed as increase in LPS-induced IL-8 production at 2 uM incubated for 18 hrs by flow cytometry analysis; format: functional, cell-based; summary of the method: as §2
PBMC [7] = experiment: Immunostimulatory activity in human PBMC cells assessed as increase in LPS-induced TNF-alpha production at 2 uM incubated for 18 hrs by flow cytometry analysis; format: functional, cell-based; summary of the method: as §2
PBMC [8] = experiment: Immunostimulatory activity in human PBMC cells assessed as increase in IL-8 production at 2 uM incubated for 18 hrs by flow cytometry analysis; format: functional, cell-based; summary of the method: as §2
PBMC [9] = experiment: Immunostimulatory activity in human PBMC cells assessed as increase in LPS-induced IL-6 production at 2 uM incubated for 18 hrs by flow cytometry analysis; format: functional, cell-based; summary of the method: as §2
Mus musculus [10] = experiment: Immuno-adjuvant activity in NIH/OlaHsd mouse assessed as increase in ovalbumin specific […] associated IgG2a production in sera at 0.30 micromol administered subcutaneously on day 1 and as booster dose on day 21 with ovalbumin loaded neutral liposomes and measured 1 week post booster dose by ELISA; format: functional, organism-based; details: dose 0.3 µmol, time 28.0 day; summary of the method: as §3

## CCCCCCCCCCCCCCCCCC(=O)Oc1ccc(/C=C/C(=O)NCC(=O)N[C@H](C(=O)N[C@H](CCC(=O)OCC)C(=O)OCC)C(C)C)cc1OC
Mus musculus [1]
  Activity: Active
MEC1 [2]
  Activity: Active
MEC1 [3]
  Activity: inactive
PBMC [4]
  Activity: inactive
Mus musculus [5]
  Activity: Active
PBMC [6]
  Activity: Active
PBMC [7]
  Activity: Active
PBMC [8]
  Activity: inactive
PBMC [9]
  Activity: Active
Mus musculus [10]
  Activity: Active
